Drawing on ChEMBL document CHEMBL4680108, “Ancistrolikokine E, a 5,8'-Coupled Naphthylisoquinoline Alkaloid, Eliminates the Tolerance of Cancer Cells to Nutrition Starvation by Inhibition of the Akt/mTOR/Autophagy Signaling Pathway” (2018), this text covers inhibition and Activity for one compound.

The source made the active and inactive calls. The rule behind the calls is not given here.

In assay [1] the test system is PANC-1. In words: Inhibition of Akt/mTOR signaling pathway in human PANC-1 cells cultured in nutrient-deprived medium assessed as decrease in phosphorylated Akt level at S473 residue at 20 uM measured after 6 hrs by Western blot analysis relative to control. The format is cell-based. The essentials: (§1)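 Western blot of PANC-1 cells exposed to compound at different concentrations for 6 h in NDM or DMEM. Probed for total and phosphorylated Akt and mTOR and for GβL. Band levels compared with untreated control cells in NDM.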

The test system of assay [2] is PANC-1. The assay can be described thus: Induction of apoptosis in human PANC-1 cells assessed as inhibition of Bcl-2 after 6 hrs by Western blot analysis. Particulars: dose 2.5-40 µM. The format is functional, cell-based. The method, boiled down:
(§2)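 PANC-1 cells in NDM or DMEM exposed to compound at different concentrations for 6 h, then immunoblotted for Bcl-2, Bcl-xL and caspase-3.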
In general terms: Immunoblotting shows a protein as a band on a membrane.

For assay [3], the system named is PANC-1. The assay can be described thus: Inhibition of Akt/mTOR signaling pathway in human PANC-1 cells cultured in nutrient-deprived medium assessed as decrease in phosphorylated Akt level at S473 residue at 40 uM measured after 6 hrs by Western blot analysis relative to control. The format is cell-based. The essentials:
as §1

Assay [4] has as its system PANC-1. The assay can be described thus: Inhibition of Akt/mTOR signaling pathway in human PANC-1 cells cultured in nutrient-deprived medium assessed as decrease in GbetaL level measured after 6 hrs by Western blot analysis. Type of assay: cell-based. Particulars: dose 2.5-40 µM. The method, boiled down: as §1
In assay [5] the test system is PANC-1. In words: Inhibition of cell migration in human PANC1 cells assessed as wound length at 5 uM cultured in nutrient rich DMEM medium measured after 48 hrs by wound healing assay relative to T0. Also on record: scale not given: the % may be the effect or the level left. Type of assay: functional. The essentials:
(§3)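 PANC-1 monolayers (5 × 10^5 cells/well), attached 24 h, scratched about 600 μm with a pipet tip, washed with PBS. Exposed in DMEM to 0–10 μM for 48 h in triplicate. Wound length measured at 10 points on phase-contrast images and expressed relative to initial length at T0.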

Assay [6] concerns PANC-1. In words: Induction of apoptotic cell death in human PANC-1 cells cultured in nutrient-deprived medium assessed as leakage of cellular contents in to the medium at 5 uM measured after 24 hrs by Hoechst 33342 staining based phase-contrast digital microscopy. The format is functional. The method, boiled down: (§4)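 Cells (2 × 10^5) plated in 35 mm dishes, left 24 h to attach, washed twice with PBS, then given 5 μM in NDM for 24 h. Hoechst 33342 added directly to the medium for 5 min. Imaged in phase-contrast and fluorescence modes (20× objective).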

The test system of assay [7] is PANC-1. In words: Inhibition of autophagy in human PANC-1 cells cultured in nutrient-deprived medium assessed as inhibition of Atg12 expression after 6 hrs by Western blot analysis. Type of assay: functional, cell-based. Particulars: dose 2.5-40 µM.
Assay [8] deals with PANC-1. In words: Inhibition of autophagy in human PANC-1 cells cultured in nutrient-deprived medium assessed as inhibition of LC3-2 expression at 40 uM after 6 hrs in presence of chloroquine by Western blot analysis. Type of assay: functional, cell-based.
Assay [9] has as its system PANC-1. In words: Inhibition of Akt/mTOR signaling pathway in human PANC-1 cells cultured in nutrient-deprived medium assessed as decrease in phosphorylated mTOR level at S2448 residue measured after 6 hrs by Western blot analysis. The format is cell-based. The settings on record: dose 2.5-40 µM. The essentials: as §1
The subject of assay [10] is PANC-1. In words: Induction of apoptotic cell death in human PANC-1 cells cultured in nutrient-deprived medium assessed as intact nuclei at 5 uM measured after 24 hrs by Hoechst 33342 staining based phase-contrast digital microscopy. The format is functional. The essentials:
as §4

For assay [11], the system named is PANC-1. In words: Inhibition of colony formation in human PANC-1 cells at 10 uM cultured in nutrient rich DMEM medium measured after 24 hrs by crystal violet staining based assay relative to control. Type of assay: functional. The essentials:
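PANC-1 cells (5 × 10^2/well) attached in DMEM for 24 h, then exposed to 0, 2.5, 5 or 10 μM in DMEM for 24 h (triplicate). Washed, grown in fresh compound-free DMEM for 12 days, fixed in 4% formaldehyde and stained with crystal violet for 10 min. Colony area measured as a percentage of well area.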

For assay [12], the system named is PANC-1. The assay can be described thus: Inhibition of cell migration in human PANC1 cells assessed as wound length at 10 uM cultured in nutrient rich DMEM medium measured after 48 hrs by wound healing assay relative to T0. Further details: scale not given: the % may be the effect or the level left. Type of assay: functional. The essentials:
as §3

Assay [13] has as its system PANC-1. The assay can be described thus: Induction of apoptosis in human PANC-1 cells cultured in nutrient-deprived medium assessed as inhibition of caspase-3 measured after 6 hrs by Western blot analysis. Type of assay: functional, cell-based. Particulars: dose 2.5-40 µM. The essentials: as §2
Assay [14] concerns PANC-1. In words: Inhibition of Akt/mTOR signaling pathway in human PANC-1 cells cultured in nutrient-deprived medium assessed as decrease in phosphorylated Akt level at S473 residue measured after 6 hrs by Western blot analysis. The format is cell-based. The settings on record: dose 2.5-40 µM. The method, boiled down: as §1
For assay [15], the system named is PANC-1. The assay can be described thus: Induction of apoptosis in human PANC-1 cells cultured in nutrient-deprived medium assessed as induction of active caspase-3 cleavage at 2.5 to 40 uM measured after 6 hrs by Western blot analysis. Particulars: dose 2.5-40 µM. The format is functional, cell-based. The method, boiled down:
as §2

Assay [16] concerns PANC-1. The assay can be described thus: Induction of apoptosis in human PANC-1 cells cultured in nutrient-deprived medium assessed as inhibition of Bcl-xl measured after 6 hrs by Western blot analysis. Type of assay: functional, cell-based. The settings on record: dose 2.5-40 µM. The method, boiled down: as §2
For assay [17], the system named is PANC-1. In words: Inhibition of Akt/mTOR signaling pathway in human PANC-1 cells cultured in nutrient-deprived medium assessed as decrease in phosphorylated mTOR level at S2448 residue at 40 uM measured after 6 hrs by Western blot analysis relative to control. The format is cell-based. The method, boiled down:
as §1

Assay [18] deals with PANC-1. In words: Induction of necrosis in human PANC-1 cells cultured in nutrient-deprived medium assessed as rupture of cell membrane at 5 uM measured after 24 hrs by ethidium bromide/acridine orange staining based phase contrast microscopy. Type of assay: functional. The method, boiled down:
(§5)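 PANC-1 cells (2 × 10^5/well) attached in DMEM for 24 h, washed twice with PBS, then treated in NDM (1.25, 2.5, 5 μM; control in NDM alone) for 24 h. Stained with ethidium bromide/acridine orange and imaged in phase-contrast and red/green fluorescence modes (20× objective).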

The subject of assay [19] is PANC-1. The assay can be described thus: Inhibition of Akt/mTOR signaling pathway in human PANC-1 cells cultured in nutrient-deprived medium assessed as decrease in total Akt level at 40 uM measured after 6 hrs by Western blot analysis relative to control. The format is cell-based. The essentials: as §1
In assay [20] the test system is PANC-1. In words: Inhibition of autophagy in human PANC-1 cells cultured in nutrient-deprived medium assessed as inhibition of LC3-2 expression at 40 uM after 6 hrs in presence of chloroquine by Western blot analysis relative to control. Type of assay: functional, cell-based.
For assay [21], the system named is PANC-1. The assay can be described thus: Induction of necrosis in human PANC-1 cells cultured in nutrient-deprived medium assessed as leakage of cellular contents in to the medium at 5 uM measured after 24 hrs by ethidium bromide/acridine orange staining based phase contrast microscopy. The format is functional, cell-based. The method, boiled down: as §5
The test system of assay [22] is PANC-1. In words: Induction of necrosis in human PANC-1 cells cultured in nutrient-deprived medium assessed as membrane blebbing at 5 uM measured after 24 hrs by ethidium bromide/acridine orange staining based phase contrast microscopy. Type of assay: functional, cell-based. The essentials:
as §5

Assay [23] relates to PANC-1. In words: Anticancer activity against human PANC-1 cells assessed as cell death at 10 uM measured within 20 hrs by digital cell imaging analysis relative to control. Type of assay: functional. The method, boiled down:
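PANC-1 cells (3 × 10^6) in 35 mm dishes were exposed to 10 μM compound in nutrient-deprived medium in a stage-top incubator at 37 °C, 5% CO2. Phase-contrast images were taken every 10 min for 24 h (145 frames, 20× objective). Untreated cells in NDM served as control.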

By inhibition is commonly meant the share of the control response that was lost under treatment. On to `COc1cc(OC)c(-c2ccc(O)c3c(OC)cc(C)cc23)c2c1C(C)=N[C@H](C)C2`, for which the inhibition was 65% with PANC-1 [1]; 99% in the assay with PANC-1 [3]; “Dose-dependent effect” in the assay on PANC-1 [4]; “Dose-dependent effect” with PANC-1 [7]; “Dose-dependent effect” in the assay on PANC-1 [9]; “Dose-dependent effect” in the assay with PANC-1 [14]. Also, the inhibition in the assay on PANC-1 [17] worked out at 92%; with PANC-1 [19], 86%. For the same compound, the inhibition result in the assay on PANC-1 [2], in the assay on PANC-1 [8], in the assay with PANC-1 [13], with PANC-1 [16] and with PANC-1 [20] was “Active” in each case. In addition, the Activity with PANC-1 [5] was 58%; with PANC-1 [12], 11%; in the assay on PANC-1 [23], 100%. For the same compound, the outcome in the assay with PANC-1 [6], with PANC-1 [10], in the assay with PANC-1 [18], in the assay with PANC-1 [21] and in the assay with PANC-1 [22] was Active. This compound returned an inhibition at 10 µM in the assay with PANC-1 [11] of 100%. In the assay with PANC-1 [15], the outcome was inactive.
